Source: PubChem (Broad Institute)
EWS-Fli inh: inhibitors of EWS/Fli oncoprotein transcriptional activity; inhibition, % at 12.6 µM; A673 NR0B1-luciferase reporter, viability-normalised; hit rate 0.67% among 350,000;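 active means mean inhibition of at least 50% after viability correction, with every replicate also passing that limit; inconclusive means mean reaches 50% but only one of two replicates passes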;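 further: firefly luciferase signal divided by Alamar Blue viability fluorescence both relative to DMSO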
PAX8 inh HTS: inhibitors of PAX8 transcriptional activity in RMG-I cells; RMG-I TPO-luciferase reporter, SteadyGlo, 24 h; inhibition, % at 12.6 µM; hit rate 1.2% among 360,000; AID 652154;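 active means mean replicate inhibition at least 60% with every replicate also reaching 60%; inconclusive means only one of the two criteria is met; inactive means mean below 60% and not all replicates reaching 60%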;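 further: luciferase light reporting Pax8 driven TPO promoter activity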
GSIS activator: GLuc luminescence reporter in INS-1E cells, primary screen for activators of glucose-dependent secretion of insulin; INS-1E GLuc reporter insulin secretion, 2-3 h; hit rate 0.61% among 370,000; activation, % at 16.6 µM;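 active means lowest replicate activation of at least 40%, so every replicate reaches that level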
PGC1a acetyl inh: lowers PGC1a acetylation signal in U2OS cells. AlphaScreen anti-acetyl-lysine; with virally co-expressed GCN5 acetyltransferase. inhibition, % at 15.6 µM. hit rate 0.17% among 350,000. AID 651687;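 active means every replicate shows inhibition of at least 40%; inconclusive means mean inhibition at least 40% but some replicate below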
AF4-AF9 inh: inhibitors of human MLL-AF4/AF9 interaction; AlphaScreen, biotin-AF4 peptide binding to FLAG-AF9; hit rate 0.47% among 350,000; inhibition, % at 10 µM; AID 651704;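 active means every replicate reaching a set inhibition limit, whatever the replicate mean, cut at about 25% in these data; inconclusive means mean inhibition reaches that limit but some replicates miss it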
Target sequence (P42568 whole entry, looked up): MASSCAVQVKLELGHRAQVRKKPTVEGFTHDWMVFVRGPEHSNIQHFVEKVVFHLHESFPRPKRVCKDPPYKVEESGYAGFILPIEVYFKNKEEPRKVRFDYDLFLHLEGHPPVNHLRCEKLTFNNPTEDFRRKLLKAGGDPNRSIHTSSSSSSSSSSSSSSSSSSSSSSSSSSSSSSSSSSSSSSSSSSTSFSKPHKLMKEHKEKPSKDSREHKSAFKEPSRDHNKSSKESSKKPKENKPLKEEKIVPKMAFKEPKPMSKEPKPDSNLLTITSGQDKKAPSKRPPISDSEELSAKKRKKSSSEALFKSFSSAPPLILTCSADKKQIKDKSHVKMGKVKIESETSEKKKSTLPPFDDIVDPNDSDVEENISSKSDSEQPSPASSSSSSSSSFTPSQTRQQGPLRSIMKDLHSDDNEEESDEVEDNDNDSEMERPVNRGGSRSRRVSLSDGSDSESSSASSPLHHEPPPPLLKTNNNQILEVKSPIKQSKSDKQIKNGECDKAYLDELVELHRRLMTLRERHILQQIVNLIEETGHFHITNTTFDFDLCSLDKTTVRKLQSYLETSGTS
Xi reactivation: X-chromosome reactivation activator; XiGFP mouse fibroblasts, % GFP-positive cells imaging, 3 d; cells co-treated with 5-aza-dC sensitizer; scaled so ellipticine positive control = 100%; activation, % at 7.58 µM; hit rate 0.055% among 360,000; AID 743238;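 active means mean normalized replicate activation at least 10% and every replicate at or above 10%; inconclusive means only one of the two criteria met; inactive means mean below 10% and not all replicates reach 10%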
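System: 68-5-11 XiGFP fibroblast line | Buffer or medium: DMEM containing 5-aza-dC | Compound: Single point | Times: Compounds 3 days, fix/stain 15 min at room temperature | Benchmarks: Positive control ellipticine, 6 µM final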
Of the large screens only hits and unclear results are named; the others gave an inactive call. An excerpt weighted towards active compounds, which were near 2.1% of everything screened.

c1ccc2c(c1)[IH]c1ccccc1-2	PAX8 inh HTS 64.4
O=C(O)[C@H]1[C@H](CO)[C@H]2Cn3c(ccc(-c4ccccc4F)c3=O)[C@@H]1N2C(=O)Nc1ccccc1	none (no result: PAX8 inh HTS, PGC1a acetyl inh)
COc1cc([C@@H]2c3cc4c(cc3[C@@H](OC)[C@H]3COC(=O)[C@H]23)OCO4)cc(OC)c1O	EWS-Fli inh 63 (no result: PGC1a acetyl inh)
CC(C)NC(=O)N1C[C@@H]2N[C@H](C1)C2c1ccccc1 (stereo not given in full)	none (no result: EWS-Fli inh, PAX8 inh HTS, PGC1a acetyl inh, AF4-AF9 inh)
CCOc1cc2c(cc1OCC)-n1cccc1C(c1ccccc1F)NC2 (stereo not given)	AF4-AF9 inh inconclusive
CCOc1ccc(N)cc1	none (no result: GSIS activator, PGC1a acetyl inh)
Cc1cccc2nc(-c3ccccc3)c(-c3ccc(CN4CCC(n5c(=O)[nH]c6cc(Cl)ccc65)CC4)cc3)nc12	GSIS activator 41.9 (no result: PGC1a acetyl inh, AF4-AF9 inh)
CN(C)c1ccc(NC(=O)CN2C(=O)CN=C(c3ccccc3)c3cc(Cl)ccc32)cc1	AF4-AF9 inh 27.2 (no result: GSIS activator)
C[n+]1c(-c2ccccc2)cc(-c2ccc(O)cc2)cc1-c1ccccc1	AF4-AF9 inh inconclusive
C[C@]12CCC3C(CCC4=C/C(=N/OCC(=O)NC(CCC(=O)O)C(=O)O)CC[C@@]43C)C1CCC2O (stereo not given in full)	GSIS activator 44
COc1ccc(-c2ccc3n(c2=O)C[C@@H]2[C@@H](CO)[C@H](C(=O)O)[C@H]3N2C(=O)c2ccccc2F)cc1	none (no result: PAX8 inh HTS, PGC1a acetyl inh)
O=c1[nH]c2ccccc2n1C1CCN(Cc2ccc(-c3nc4ccccc4nc3-c3ccccc3)cc2)CC1	none (no result: PGC1a acetyl inh)
Cc1ccc2nc(-c3ccc(CN4CCC(n5c(=O)[nH]c6ccccc65)CC4)cc3)c(-c3ccccc3)nc2c1	PAX8 inh HTS 64.9 (no result: PGC1a acetyl inh)
CC(C)NC(=O)N1CC2C(c3ccccc3)C(C1)N2C (stereo not given)	none (no result: EWS-Fli inh, PAX8 inh HTS, PGC1a acetyl inh, AF4-AF9 inh)
CC(=O)O[C@@]12CO[C@@H]1C[C@H](O)[C@@]1(C)C(=O)[C@H](O)C3=C(C)[C@@H](O)C[C@@](O)([C@@H](OC(=O)c4ccccc4)C12)C3(C)C (stereo not given in full)	none (no result: PAX8 inh HTS, Xi reactivation)
O=C(O)[C@@H]1[C@@H](CO)[C@@H]2Cn3c(ccc(C4=CCCCC4)c3=O)[C@H]1N2CCc1ccccc1	none (no result: PAX8 inh HTS, PGC1a acetyl inh)
O=C(O)[C@H]1[C@H](CO)[C@H]2Cn3c(ccc(-c4cncnc4)c3=O)[C@@H]1N2C(=O)NC1CCCC1	none (no result: PGC1a acetyl inh)
O=C1NC(=O)N(Cc2ccccc2)C(=O)/C1=C/C=C/c1ccco1	EWS-Fli inh 65 (no result: PGC1a acetyl inh)
COC1=C(C)C(=O)C2=C(C1=O)C(CO)N1C(C#N)C3CC4C(C1C2N1CCOC41)N3C (stereo not given)	PAX8 inh HTS 92.4
C/C=C(\C)C(=O)N[C@@H](c1ccccc1)[C@@H](O)C(=O)O[C@H]1C[C@@]2(O)[C@@H](OC(=O)c3ccccc3)C3[C@](C)(C(=O)[C@H](O)C(=C1C)C2(C)C)[C@@H](O)C[C@H]1OC[C@@]31OC(C)=O (stereo not given in full)	EWS-Fli inh 57 (no result: PAX8 inh HTS, Xi reactivation)
FC(F)(F)CN1C[C@@H]2C(c3ccccc3)[C@H](C1)N2CC1CC1 (stereo not given in full)	none (no result: EWS-Fli inh, PAX8 inh HTS, PGC1a acetyl inh, AF4-AF9 inh)
COc1ccc(CN2C(=O)NC(=O)/C(=C\c3ccco3)C2=O)cc1	none
CC=Cc1ccc2n(c1=O)C[C@H]1[C@H](CO)[C@@H](C(=O)OC)[C@@H]2N1CC1CCCC1 (mixture of isomers)	none (no result: PAX8 inh HTS)
CC(C)c1ccc(N2C(=O)NC(=O)/C(=C\c3cnc(-c4ccccc4)nc3)C2=O)cc1	none (no result: EWS-Fli inh, PAX8 inh HTS, GSIS activator, AF4-AF9 inh, Xi reactivation)
COc1ccc(C#Cc2ccc([C@H]3[C@@H](CO)N4CCCCN(C(=O)Cc5ccccc5)C[C@H]34)cc2)cc1	none
CC(C)CC#Cc1ccc([C@@H]2[C@H](CO)N3CCCCN(C(=O)Cc4ccccn4)C[C@@H]23)cc1	none
C[C@H]1CCC/C=C/[C@@H]2C[C@H](O)C[C@H]2[C@H](O)/C=C/C(=O)O1	EWS-Fli inh 53.9, PAX8 inh HTS 109.5, PGC1a acetyl inh 68.7 (no result: GSIS activator)
CCOc1ccc(-c2cc(C)[n+](CCc3ccc(OC)c(OC)c3)c(-c3ccc(OCC)cc3)c2)cc1	EWS-Fli inh 51, PAX8 inh HTS 92
CC(=O)N1[C@@H]2c3ccc(-c4cccc(C(=O)N(C)C)c4)c(=O)n3C[C@H]1[C@H](CO)[C@H]2C(=O)O	none (no result: PAX8 inh HTS)
CC1CN(c2cc([N+](=O)[O-])ccc2Cl)CC(C)N1 (stereo not given)	GSIS activator 41 (no result: PGC1a acetyl inh)
Fc1ccc(C[n+]2c(-c3ccccc3)cc(-c3ccccc3)cc2-c2ccccc2)cc1	PAX8 inh HTS 88.6 (no result: PGC1a acetyl inh)
CC(C)(C)c1cc([N+](=O)[O-])cc(C(C)(C)C)c1O	PAX8 inh HTS 67 (no result: PGC1a acetyl inh)
O=C(c1ccc(CNS(=O)(=O)c2ccc(Br)cc2)cc1)N1CCC2(CC1)OCCO2	PAX8 inh HTS 64.1
CC(=O)c1c(C)n(C2CCCCC2)c2ccc(O)cc12	PGC1a acetyl inh 55
COc1cc2c(cc1C=O)OCO2	none (no result: PGC1a acetyl inh)
CCOCCN1CCC(OC(C)=O)C(C)C1 (stereo not given)	PGC1a acetyl inh 41.8 (no result: EWS-Fli inh, AF4-AF9 inh, Xi reactivation)
N#Cc1cccc(-c2ccc([C@H]3[C@@H](CO)N4CCCCN(C(=O)Cc5cccnc5)C[C@H]34)cc2)c1	none
Cc1cccc(S(=O)(=O)N2[C@@H]3c4ccc(-c5ccncc5)c(=O)n4C[C@H]2[C@H](CO)[C@H]3C(=O)O)c1	none (no result: PGC1a acetyl inh)
CC(O)C1C=CC=CC(=O)OC2CC3OC4C5OC5(C)CCC4(COC(=O)C4OC4(C)C(O)CO1)C2(C)C31CO1 (stereo not given)	PAX8 inh HTS 103.2 (no result: PGC1a acetyl inh)
COc1ccc(CCNC2CCCCC2)cc1OC	none (no result: PGC1a acetyl inh)
Cc1cc(-c2ccccc2)cc(-c2ccccc2)[n+]1CCc1ccccc1	PAX8 inh HTS 85
COC(=O)[C@H]1[C@H](CO)[C@H]2Cn3c(ccc(/C=C/c4ccccc4)c3=O)[C@@H]1N2C(=O)C1CCC1	none (no result: PAX8 inh HTS, PGC1a acetyl inh)
CC[n+]1c(-c2ccccc2)c2cc(N)ccc2c2ccc(N)cc21	PAX8 inh HTS 110, AF4-AF9 inh 30 (no result: PGC1a acetyl inh)
Brc1ccc2[nH]cc(/C=N/N3CCCCC3)c2c1	AF4-AF9 inh 25.8
CCN1CCN(c2ccc(N)c(C)c2)CC1	AF4-AF9 inh 36.6
CC(=O)c1c(C)n(Cc2ccccc2)c2ccc(O)cc12	none
COc1ccc(-[n+]2c(-c3ccccc3)cc(-c3ccccc3)cc2-c2ccccc2)cc1	PAX8 inh HTS 92.5 (no result: PGC1a acetyl inh)
CC1=CC2OC3CC4OC(=O)C=CC=CC(C(C)O)OCC(O)C(C)CC(=O)OCC2(CC1O)C4(C)C31CO1 (stereo not given)	EWS-Fli inh 51.1, PGC1a acetyl inh 80.9 (no result: PAX8 inh HTS)
O=c1[nH]c(=O)n(Cc2ccccc2Cl)c(O)c1/C=C1/C=CC=N1	EWS-Fli inh 60 (no result: PGC1a acetyl inh)
COc1ccc(C#Cc2ccc([C@H]3[C@H]4CN(C(=O)Cc5cccnc5)CCCCN4[C@H]3CO)cc2)cc1	none
